Bioassay records deposited in PubChem by several laboratories.
Rows were chosen to be rich in hits. Some 4.1% of all compounds tested hit in one or more screens of this group.
SMARCA2 act = activators of SMARCA2 function; MG213 cells, MMTV-luciferase reporter, dexamethasone, overnight; activation, % at 9.1 µM; 370,000 tested, 1% active; in the data active = activation above about 7.8%;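 also: 0% = vehicle wells and 100% = reference activator wells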
ATG4B inh = ATG4B (human) cysteine protease inhibition | Q9Y4P1 | 340,000 tested, 0.51% active | inhibition, % at 8.33 µM | ATG4B cleavage of LC3-PLA2, NBD-HPC fluorescence, 1 h; in the data active = inhibition above about 40%
Target sequence (Q9Y4P1 whole entry, looked up): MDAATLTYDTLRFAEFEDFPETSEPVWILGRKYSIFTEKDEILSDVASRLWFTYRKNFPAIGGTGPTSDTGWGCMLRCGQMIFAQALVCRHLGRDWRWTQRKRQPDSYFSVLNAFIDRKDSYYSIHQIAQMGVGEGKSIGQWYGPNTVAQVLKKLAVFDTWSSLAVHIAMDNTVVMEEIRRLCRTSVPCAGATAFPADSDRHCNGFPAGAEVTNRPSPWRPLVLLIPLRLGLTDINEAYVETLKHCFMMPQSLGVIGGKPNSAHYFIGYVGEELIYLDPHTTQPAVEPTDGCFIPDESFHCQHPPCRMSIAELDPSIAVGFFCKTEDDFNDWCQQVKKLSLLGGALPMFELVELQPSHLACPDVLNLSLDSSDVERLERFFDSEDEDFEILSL
MC4R antag cAMP = human MC4R antagonism in cAMP assay | P32245 | inhibition, % at 6.5 µM | MC4R-expressing cells, MTII-stimulated cAMP, LANCE TR-FRET | AID 540295 | 360,000 tested, 0.48% active;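 active = inhibition above its plate's cutoff, the mean of tested wells on that plate plus 3 SD, cut at about 29% in these data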;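 also: 0% = Melanotan II alone and 100% = Melanotan II plus saturating MCL0020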
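Test system: U2OS cells stably expressing human melanocortin 4 receptor (MC4R); also added: Melanotan II challenge; compound: 6.5 µM single dose; timing: 30-min compound preincubation, 1-h Melanotan II challenge, 1-h detection, room temperature; signal: Eu-cAMP/anti-cAMP TR-FRET, emission 671 nm; repeats: one well per compound, no replicates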
MC4R ag barr = human MC4R agonism via beta-arrestin. activation, % at 8.9 µM. U2OS MC4R beta-arrestin complementation, luminescence; percent of melanotan II response, DMSO zero. 360,000 tested, 0.98% active. P32245;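 active = activation above a per-plate cutoff, the mean activation of sample wells on that plate plus 3 SD, cut at about 8% in these data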
MPTP inh = permeability transition pore inhibition | isolated mouse mitochondria, Ca2+ swelling absorbance, 30 min | inhibition, % at 10 µM | 360,000 tested, 1.4% active | AID 602449;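 active = inhibition of 50% or more, scaled per plate between neutral and stimulator controls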;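 also: 0% = DMSO wells given calcium and 100% = 1 mM EGTA wells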
ATG4B conf = ATG4B (human) inhibition, single-dose confirmed; shares compounds with ATG4B inh; ATG4B protease fluorescent substrate cleavage assay; inhibition, % at 8.33 µM; 320 tested, 92% active; AID 504757; in the data active = inhibition above about 39%
PLA2 counter = counter-screen for ATG4B inhibitors: human phospholipase A2 | inhibition, % at 8.33 µM | shares compounds with ATG4B inh | purified PLA2, NBD-C6-HPC fluorescence, 45 min | 1,600 tested, 66% active; in the data active = inhibition above about 50%
Target sequence (P04054 whole entry, looked up): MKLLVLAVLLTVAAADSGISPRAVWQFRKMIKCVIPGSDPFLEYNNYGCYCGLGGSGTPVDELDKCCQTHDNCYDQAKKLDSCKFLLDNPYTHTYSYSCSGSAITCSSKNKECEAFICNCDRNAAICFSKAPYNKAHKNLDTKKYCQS
MPTP counter = membrane potential counter-screen of mitochondrial pore inhibitors; isolated mitochondria, Rhodamine 123 fluorescence; shares compounds with MPTP inh; AID 624504; 5,000 tested, 78% active; inhibition, % at 10 µM; in the data active = inhibition above about 22%;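 also: 0% = DMSO vehicle and 100% = positive control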
MPTP abs DR = dose response confirmation of mitochondrial permeability transition pore inhibitors. shares compounds with MPTP inh. isolated mitochondria swelling, absorbance. IC50, µM. 780 tested, 58% active. AID 651561; in the data active = IC50 below about 20 µM
MPTP counter DR = counter-screen for mitochondrial permeability transition pore inhibitors, dose response; AID 651564; shares compounds with MPTP inh; 780 tested, 49% active; IC50, µM; isolated mitochondria counterscreen, fluorescence read-out; in the data active = IC50 below about 80 µM
* marks the source's active call; other numbers are inactive results; i = inactive; nt = no result shown.

SMILES	SMARCA2 act	ATG4B inh	MC4R antag cAMP	MC4R ag barr	MPTP inh	PLA2 counter	MPTP counter	others
CCCCNS(=O)(=O)/C=C/c1ccc(F)cc1CNC(=O)OC(C)(C)C	-3	nt	nt	nt	nt	nt	nt
COc1ccccc1NS(=O)(=O)c1cccc(NC(=O)Nc2cccc(Cl)c2)c1	-7	44*	28	5	81*	59*	76*
CCn1nc([N+](=O)[O-])c(C(C#N)c2nc3ccccc3n2C)c(Cl)c1=O (stereo not given)	0	72*	5	-2	54*	75*	67*
O=C(O)c1ccc(NC(=S)NCc2ccccc2)cc1	2	0	8	0	-1	nt	nt
CCOC(=O)C1=C(C(=O)OCC)C2N(Cc3ccc(Br)cc3)c3ccccc3[C@@]23C[C@@H](C(=O)OC)N(S(=O)(=O)c2cccs2)C3=N1 (stereo not given in full)	-6	nt	nt	nt	nt	nt	nt
CCN(CC)S(=O)(=O)c1ccc(C(=O)Nc2cccc(C)c2)cc1	1	-1	16	-1	0	nt	nt
CCN(CC)C(=O)CC[C@H]1CC[C@]2(CCCN(C(=O)c3cccnc3)C2)O1	1	nt	nt	nt	nt	nt	nt
CCOc1cc(/C=C2\N=C(SCC)SC2=O)cc([N+](=O)[O-])c1OC(C)=O	0	76*	7	-3	104*	75*	37*
N=C1/C(=C/c2coc3ccccc3c2=O)C(=O)N=C2SC(c3ccco3)=NN12	nt	45*	-2	-1	64*	17	71*
O=C(Nc1ccc(Cl)cc1)NC1CCCCC1Cc1ccco1 (stereo not given)	-3	70*	0	2	105*	80*	83*
CC(C)CSC1=NSC2=NC(=O)/C(=C\c3coc4ccccc4c3=O)C(=N)N12	1	50*	18	3	89*	53*	61*
Cc1ccccc1CN(CC(=O)Nc1cccc([N+](=O)[O-])c1)S(=O)(=O)c1ccc(Cl)cc1	-2	64*	12	1	89*	77*	80*
O=C(Cn1c(-c2cncs2)nc2ccccc21)N1CCOCC1	1	nt	nt	nt	nt	nt	nt
Cc1cccc(OCC(O)Cn2c(=N)n(Cc3ccccc3)c3ccccc32)c1 (stereo not given)	-6	-8	10	-1	2	nt	nt
CC(C)CC(N)c1csc(NC(=O)Nc2ccccc2Cc2ccccc2)n1 (stereo not given)	-6	nt	5	6	5	nt	nt
COC(=O)/C=C1\SC(=Nc2ccc(Cl)c(Cl)c2)NC1=O	-1	79*	2	-1	95*	28	52*	ATG4B conf=79*
COC(=O)c1ccc(S(=O)(=O)N2CCC(NC(=O)CCc3ccccc3)CC2)cc1	4	nt	nt	nt	nt	nt	nt
CCCn1nc([N+](=O)[O-])c(C(C#N)c2nc3ccccc3s2)c(Cl)c1=O (stereo not given)	-5	84*	4	-5	112*	85*	46*
CC(=O)CC[C@H]1CC[C@]2(CCCN(S(=O)(=O)C3CCCCC3)C2)O1	-1	nt	nt	nt	nt	nt	nt
Fc1ccc(CNC(=S)Nc2cccc(C(F)(F)F)c2)cc1	2	71*	0	8	100*	70*	85*
COc1ccc(-c2n[nH]c(C(F)(F)F)c2-c2cc3ccccc3o2)c(O)c1	-3	58*	-11	4	55*	46	60*	ATG4B conf=64*
O=C(O)c1cccc(NC(=S)NC(NC(=O)c2cccc([N+](=O)[O-])c2)C(Cl)(Cl)Cl)c1 (stereo not given)	-4	-9	5	0	4	nt	nt
Cc1c(Cl)cccc1NC(=S)NCC1COc2ccccc2O1 (stereo not given)	-4	88*	17	2	63*	89*	93*
COc1cccc(NC(=S)Nc2ccc(O)cc2)c1	-1	-4	23	-1	-1	nt	nt
C=C(C)Cn1c(SCC(=O)N/N=C/c2c(O)ccc3ccccc23)nc2ccccc2c1=O	-2	41*	5	-3	66*	-2	56*	ATG4B conf=56*
SMILES	SMARCA2 act	ATG4B inh	MC4R antag cAMP	MC4R ag barr	MPTP inh	PLA2 counter	MPTP counter	others
COc1ccc(-c2nc3c(C)cc(Br)cn3c2Cc2ccccc2C(F)(F)F)cc1OC	0	nt	nt	nt	nt	nt	nt
Clc1ccc2c(N/N=C/c3ccccc3Br)ccnc2c1	-2	48*	15	6	57*	27	99*	ATG4B conf=56*
Cc1ccc(C(C)C)c(OCC(=O)Nc2ccccc2N2CCN(C)CC2)c1	0	54*	0	2	83*	66*	-7	MPTP abs DR=i;MPTP counter DR=>80
Cn1c(C2=C(O)CN(Cc3ccccc3)C2=N)[n+](C)c2ccccc21	7	2	9	3	1	nt	nt
COCc1cn(-c2ccc3c(c2)[C@@]2(CC(=O)N(C)C2c2ccccc2)C(=O)N3CC(C)C)nn1 (stereo not given in full)	0	nt	nt	nt	nt	nt	nt
O=C(Nc1nc(-c2ccc(Cl)cc2)cs1)NC1CCCCC1	-3	64*	14	-1	92*	73*	88*
C/C=C/c1ccccc1OCCCN1CCC(C(O)(c2ccccc2)c2ccccc2)CC1	-7	nt	nt	nt	nt	nt	nt
Oc1ccc(Cl)cc1Sc1cc(Cl)ccc1O	-6	47*	9	1	70*	25	68*	ATG4B conf=59*
Cc1c(Cl)cccc1NC(=S)NCc1ccccc1Cl	0	79*	2	0	84*	83*	94*
S=C(NCc1ccccc1)Nc1cccc(Cl)c1	-3	50*	4	-2	97*	43	101*	ATG4B conf=59*
O=C(O)c1ccccc1/C=N/NC(=O)C1CCCCC1	1	-3	-5	0	0	nt	nt
Cc1c(Cl)cccc1NC(=S)NCCC(c1ccccc1)c1ccccc1	-2	91*	12	3	62*	93*	87*
O=C1CS(=O)(=O)N(Cc2cccc(F)c2)c2ccc(Br)cc21	-1	7	1	1	3	nt	nt
COc1cc(-c2nnc(SCc3ccccc3Cl)o2)cc(OC)c1OC	2	-1	-7	-1	-1	nt	nt
Cc1ccc(NC(=S)NCc2ccccc2)cc1[N+](=O)[O-]	1	54*	-2	-1	99*	63*	91*
COC(=O)C1=C(C)N(C)C(=NCc2ccc(C(F)(F)F)cc2)NC1c1cccc(Cl)c1 (stereo not given)	-3	nt	nt	nt	nt	nt	nt
